As usually defined, the IC50 is the concentration needed to halve the response being measured. A lower IC50 goes with greater potency in that assay.

Four compounds from ChEMBL document CHEMBL1131025, “14-Desoxy analogues of naltrindole and 7-spiroindanyloxymorphone: the role of the 14-hydroxy group at delta opioid receptors” (J Med Chem, 1998) can be followed below.

The species entered for assay [1] is Cavia porcellus. In words: (§1) Agonist activity (ability to decrease the twitch height of the electrically stimulated smooth muscle) in electrically stimulated guinea pig ileum(GPI). The assay is classed as functional, Muscle tissue. The gist of the method: (§2)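 Electrically stimulated guinea pig ileum. Agonism read as a drop in twitch height. Compounds were first tested at 1 μM. Full agonists were then run at 4-6 concentrations to build a dose-response curve and give the IC50 for half-maximal response (n ≥ 3). Partial responders were reported as percent of maximal agonist response.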

The target of assay [2] is Kappa-type opioid receptor (Cavia porcellus) (UniProt P41144). Briefly: Antagonistic activity expressed as IC50 ratio against ethylketazocine (EK) Opioid receptor kappa 1 in smooth muscle preparations. The format is functional. The gist of the method: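 Electrically stimulated guinea pig ileum. The preparation was preincubated 15 min with test compound (100 nM) before challenge with a standard agonist: morphine for μ, ethylketazocine for κ. The ratio is agonist IC50 with antagonist divided by control IC50 of agonist alone (n ≥ 3).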
Sequence of Kappa-type opioid receptor (Cavia porcellus) (P41144 whole entry): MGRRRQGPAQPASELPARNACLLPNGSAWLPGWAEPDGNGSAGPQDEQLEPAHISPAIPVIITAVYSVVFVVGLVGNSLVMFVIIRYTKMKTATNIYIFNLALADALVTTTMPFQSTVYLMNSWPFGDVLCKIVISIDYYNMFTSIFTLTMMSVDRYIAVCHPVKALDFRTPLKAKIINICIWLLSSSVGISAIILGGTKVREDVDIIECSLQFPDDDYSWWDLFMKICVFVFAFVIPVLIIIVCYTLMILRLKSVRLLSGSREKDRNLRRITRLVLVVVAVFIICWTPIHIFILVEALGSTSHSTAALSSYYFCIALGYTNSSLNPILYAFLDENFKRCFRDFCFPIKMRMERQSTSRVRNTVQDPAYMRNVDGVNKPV

The next assay is filed under the species Mus musculus. In words: Agonist vas deferens(MVD). The assay is classed as functional. The gist of the method:
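Electrically stimulated mouse vas deferens. Agonism read as a drop in twitch height. Compounds were first tested at 1 μM. Full agonists were then run at 4-6 concentrations to build a dose-response curve and give the IC50 for half-maximal response (n ≥ 3). Partial responders were reported as percent of maximal agonist response.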

The target in assay [3] is Delta-type opioid receptor (Mus musculus) (UniProt P32300). In words: Antagonistic activity expressed as IC50 ratio against DADLE-Opioid receptor delta 1 in smooth muscle preparations of mouse vas deferens(MVD). The assay is classed as functional. Put shortly:
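Electrically stimulated mouse vas deferens. The preparation was preincubated 15 min with test compound (100 nM) before challenge with the standard δ agonist DADLE. The ratio is DADLE IC50 with antagonist divided by control IC50 of DADLE alone (n ≥ 3).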

Assay [4] is filed under the species Cavia porcellus. Described as §1. The assay is classed as functional, organism-based. Conditions: Muscle tissue. Put shortly: as §2
The species entered for assay [5] is Cavia porcellus. In words: Antagonist potency (Ke) was evaluated in guinea pig ileum(GPI). The format is functional. Put shortly:
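Antagonist potency came from IC50-ratio tests in which smooth muscle was preincubated 15 min with antagonist before agonist challenge.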

The species named for assay [6] is Cavia porcellus. In words: Agonist activity (ability to decrease the twitch height of the electrically stimulated smooth muscle) in electrically stimulated guinea pig ileum (GPI). The assay is classed as functional. Put shortly:
as §2

Sequence of Delta-type opioid receptor (Mus musculus) (P32300 whole entry): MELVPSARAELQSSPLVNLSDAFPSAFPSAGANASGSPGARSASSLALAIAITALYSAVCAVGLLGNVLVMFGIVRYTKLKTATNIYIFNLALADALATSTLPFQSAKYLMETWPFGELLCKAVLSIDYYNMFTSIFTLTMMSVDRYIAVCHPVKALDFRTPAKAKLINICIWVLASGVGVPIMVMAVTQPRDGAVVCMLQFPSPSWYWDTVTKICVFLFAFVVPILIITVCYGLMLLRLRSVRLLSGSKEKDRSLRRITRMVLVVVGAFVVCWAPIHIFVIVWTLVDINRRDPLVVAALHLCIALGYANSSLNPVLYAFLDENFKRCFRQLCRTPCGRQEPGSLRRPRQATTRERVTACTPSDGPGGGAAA

As to `CN1CC[C@]23c4c5ccc(O)c4O[C@H]2C(=O)C2(Cc4ccccc4C2)C[C@@]3(O)[C@H]1C5` [SPIROINDANYLOXYMORPHONE], the Max response in the assay listed under Cavia porcellus [1] is 55%. The IC50 ratio in assay [2] stood at 1.
On to `Oc1ccc2c3c1O[C@H]1c4[nH]c5ccccc5c4C[C@@]4(O)[C@@H](C2)N(CC2CC2)CC[C@]314` [NALTRINDOLE], for which the figures for the Max response in the assay listed under Cavia porcellus [1] and in the assay listed under Mus musculus were 7.6% and 37.1%, respectively.
The compound `CN1CCC23c4c5ccc(O)c4O[C@H]2C(=O)C2(Cc4ccccc4C2)CC3C1C5` (some centres not stated) yielded a Max response in the assay listed under Mus musculus of 58.6%. In assay [3], the IC50 ratio came out at 0.85. Moreover, the half-inhibitory concentration (IC50) in the assay listed under Cavia porcellus [4] is 153 nM.
Regarding `Oc1ccc2c3c1O[C@H]1c4[nH]c5ccccc5c4CC4C(C2)N(CC2CC2)CCC341` (some centres not stated), in the assay listed under Cavia porcellus [5], the Ke amounted to 2.98. For the same compound, the figures for the Max response in the assay filed under Cavia porcellus [6] and in the assay listed under Mus musculus were 16.85% and 22.6%, respectively. Besides, the IC50 ratio was found to be 1.64 in assay [2] and 34.6 in assay [3].
